Experimental data: ChEMBL document CHEMBL1124060, “2-Ethynylbenzenealkanamines. A new class of calcium entry blockers” (1988)

How the values were obtained:
Assay type in all cases: functional
Cavia porcellus [1] = species: Cavia porcellus; test: Concentration needed to elicit a 75% increase beyond control in coronary flow in ''Langendorff'', guinea pig heart (in vitro)
Method in brief: (§1)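 Isolated Langendorff-perfused guinea pig hearts infused with a range of drug concentrations; force (g), rate (beats/min) and coronary flow (mL/min) recorded. A linear regression of percent-control flow gives C175, the micromolar concentration raising flow to 175% of control, reported only if within the tested range. Raw data analysed by paired t tests.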

Cavia porcellus [2] = species: Cavia porcellus; test: Concentration needed to achieve a 75% increase in coronary blood flow in 'Langendorff', guinea pig heart (in vitro negative inotropic activity); method in brief: as §1
Cavia porcellus [3] = species: Cavia porcellus; test: Concentration needed to achieve a 75% increase in coronary blood flow in 'Langendorff', guinea pig heart (in vitro Negative inotropic potency); method in brief: as §1
Rattus norvegicus [4] = test: Ability to lower blood pressure in the spontaneously hypertensive rat (SHR) at 3 mg/kg (p.o.); conditions: route oral
Method in brief: (§2)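 Spontaneously hypertensive rats dosed orally at the stated dose; read-out is the maximum fall in blood pressure (mmHg), with significance shown as P.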

Rattus norvegicus [5] = test: Ability to lower blood pressure in the spontaneously hypertensive rat (SHR) at 10 mg/kg (p.o.); conditions: route oral; method in brief: as §2
Rattus norvegicus [6] = test: Ability to lower blood pressure in the spontaneously hypertensive rat (SHR) at 30 mg/kg (p.o.); conditions: route oral
Method in brief: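 Spontaneously hypertensive rats were given a single oral dose of the compound. The read-out was the maximum fall in blood pressure, in mmHg, after that dose. A P value for significance was reported with each value.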

Oryctolagus cuniculus [7] = species: Oryctolagus cuniculus; test: In vitro inhibition of development of isometric tension, in response to KCl (60 uM) in rabbit aorta
Method in brief: (§3)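 Test compounds at 10 μM; tension and calcium influx each expressed as % change from control, measured against KCl ([…]) or NE (10 μM) stimulus.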

Oryctolagus cuniculus [8] = species: Oryctolagus cuniculus; test: In vitro inhibition of development of isometric tension, in response to norepinephrine (NE, 10 uM) in rabbit aorta; method in brief: as §3
Oryctolagus cuniculus [9] = species: Oryctolagus cuniculus; test: Inhibition of [Ca2+] influx in response to a stimulus of KCL (60 uM); method in brief: as §3
Oryctolagus cuniculus [10] = species: Oryctolagus cuniculus; test: Inhibition of [Ca2+] influx in response to a stimulus of norepinephrine (NE, 10 uM); method in brief: as §3

| Structure (SMILES) | C175 (Cavia porcellus [1]) | Contractile force, % of control (Cavia porcellus [2]) | P (Ei) (Cavia porcellus [3]) | Max fall in blood pressure (Rattus norvegicus [4]) | Max fall in blood pressure (Rattus norvegicus [5]) | Max fall in blood pressure (Rattus norvegicus [6]) | Change (Oryctolagus cuniculus [7]) | Change (Oryctolagus cuniculus [8]) | Change (Oryctolagus cuniculus [9]) | Change (Oryctolagus cuniculus [10]) | Control (Cavia porcellus [2]) |
| --- | --- | --- | --- | --- | --- | --- | --- | --- | --- | --- | --- |
| COc1cccc(CCN(C)C(C)Cc2cc(OC)ccc2C#Cc2ccccc2)c1 (configuration not stated) | 0.0035 µM | 95% | 0.21 | 67 mmHg | – | – | – | – | – | – | – |
| COc1ccc(C#Cc2ccc(C#N)cc2)c(CC(C)N(C)CCc2ccc(OC)c(OC)c2)c1 (configuration not stated) | 0.45 µM | 75% | <0.05 | – | 27 mmHg | – | – | – | – | – | – |
| COc1ccc(C#CCCc2ccccc2)c(CCCN(C)CCc2ccc(OC)c(OC)c2)c1 | 1.25 µM | 100% | >0.5 | – | 12 mmHg | – | – | – | – | – | – |
| CCC#Cc1ccc(OC)cc1CCCN(C)CCc1ccc(OC)c(OC)c1 | 1 µM | 80% | <0.05 | – | 24 mmHg | – | – | – | – | – | – |
| COc1ccc(C#Cc2ccccc2)c(CC(C)N(C)CCCCc2ccccc2)c1 (configuration not stated) | 2.75 µM | 90% | >0.05 | – | – | 74 mmHg | – | – | – | – | – |
| COc1ccc(C#Cc2ccc(C(F)(F)F)cc2)c(CC(C)N(C)CCc2ccc(OC)c(OC)c2)c1 (configuration not stated) | 2 µM | 90% | >0.5 | – | – | 49 mmHg | – | – | – | – | – |
| COc1ccc(C#Cc2ccccc2)c(CC(C)NCCc2ccc(Cl)cc2)c1 (configuration not stated) | >3 µM | >25% | <0.05 | – | 39 mmHg | – | – | – | – | – | – |
| COc1ccc(C#Cc2ccccc2)c(CC(C)NCCc2cccc(Cl)c2Cl)c1 (configuration not stated) | 0.0048 µM | 83% | 0.031 | 45 mmHg | – | – | – | – | – | – | – |
| COc1ccc(CCN(C)C(C)Cc2ccccc2C#Cc2ccccc2)cc1OC (configuration not stated) | 0.2 µM | 90% | >0.05 | – | 13 mmHg | – | – | – | – | – | – |
| CCCCCCN(C)C(C)Cc1cc(OC)ccc1C#Cc1ccccc1 (configuration not stated) | >3 µM | – | – | – | 48 mmHg | – | – | – | – | – | – |
| COc1ccc(C#Cc2ccc(SC)cc2)c(CC(C)N(C)CCc2ccc(OC)c(OC)c2)c1 (configuration not stated) | 0.55 µM | 80% | 0.5 | – | – | 45 mmHg | – | – | – | – | – |
| COc1ccc(C#Cc2ccc(C(C)C)cc2)c(CC(C)N(C)CCc2ccc(OC)c(OC)c2)c1 (configuration not stated) | 4.04 µM | 34% | <0.001 | 13 mmHg | – | – | – | – | – | – | – |
| COc1ccc(C#Cc2ccccc2)c(CC(C)N(C)CCc2ccccc2)c1 (configuration not stated) | 0.5 µM | 115% | >0.5 | – | 43 mmHg | – | – | – | – | – | – |
| COc1ccc(C#Cc2ccc(Cl)cc2)c(CC(C)N(C)CCc2ccc(OC)c(OC)c2)c1 (configuration not stated) | 0.3 µM | 85% | >0.5 | – | – | 46 mmHg | – | – | – | – | – |
| COc1ccc(C#Cc2ccccc2)c(CC(C)NCCc2ccc([N+](=O)[O-])cc2)c1 (configuration not stated) | >3 µM | >66% | <0.05 Ei | – | – | 66 mmHg | – | – | – | – | – |
| COc1ccc(C#Cc2ccccc2)c(CC(C)N(C)Cc2ccc(OC)c(OC)c2)c1 (configuration not stated) | 3 µM | 50% | <0.05 | – | 20 mmHg | – | – | – | – | – | – |
| COc1cccc(CC(C)NCCc2ccc(OC)c(OC)c2)c1 (configuration not stated) | >10 µM | – | – | – | – | 18 mmHg | – | – | – | – | – |
| COc1ccc(C#Cc2ccccc2)c(CCCN(C)C)c1 | 0.3 µM | 110% | >0.5 | – | – | 22 mmHg | – | – | – | – | – |
| COc1ccc(C#Cc2ccccc2)c(CC(C)N(C)CCc2cccc(Cl)c2)c1 (configuration not stated) | 0.005 µM | 95% | 0.53 | 64 mmHg | – | – | – | – | – | – | – |
| COc1ccc(CCN(C)C(C)CCc2cc(F)ccc2C#Cc2ccccc2)cc1OC (configuration not stated) | 0.34 µM | 85% | 0.45 | – | – | 50 mmHg | – | – | – | – | – |

| Structure (SMILES) | C175 (Cavia porcellus [1]) | Contractile force, % of control (Cavia porcellus [2]) | P (Ei) (Cavia porcellus [3]) | Max fall in blood pressure (Rattus norvegicus [4]) | Max fall in blood pressure (Rattus norvegicus [5]) | Max fall in blood pressure (Rattus norvegicus [6]) | Change (Oryctolagus cuniculus [7]) | Change (Oryctolagus cuniculus [8]) | Change (Oryctolagus cuniculus [9]) | Change (Oryctolagus cuniculus [10]) | Control (Cavia porcellus [2]) |
| --- | --- | --- | --- | --- | --- | --- | --- | --- | --- | --- | --- |
| COc1ccc(C#Cc2ccccc2)c(CC(C)NCCc2cccc3ccccc23)c1 (configuration not stated) | 0.083 µM | 77% | 0.003 | – | – | 48 mmHg | – | – | – | – | – |
| COc1cccc(CCNC(C)Cc2cc(OC)ccc2C#Cc2ccccc2)c1 (configuration not stated) | 0.004 µM | 115% | 0.019 | – | 56 mmHg | – | – | – | – | – | – |
| COc1cc(CCN(C)C(C)Cc2cc(OC)ccc2C#Cc2ccccc2)cc(OC)c1 (configuration not stated) | 0.0025 µM | 100% | 0.5 | 66 mmHg | – | – | -68% | -22% | -41% | -10% | – |
| COc1ccc(C#Cc2ccc(F)cc2)c(CC(C)N(C)CCc2ccc(OC)c(OC)c2)c1 (configuration not stated) | 0.0013 µM | 78% | 0.003 | 43 mmHg | – | – | – | – | – | – | – |
| CCCCN(CCc1ccc(OC)c(OC)c1)C(C)Cc1cc(OC)ccc1C#Cc1ccccc1 (configuration not stated) | >3 µM | – | – | – | – | 49 mmHg | – | – | – | – | – |
| COc1ccc(C#Cc2ccccc2)c(CC(C)N(C)CCCc2ccccc2)c1 (configuration not stated) | 2.5 µM | 95% | >0.5 | – | – | 52 mmHg | – | – | – | – | – |
| COc1ccc(C#Cc2ccccc2)c(CC(C)N(C)CCc2cccc3ccccc23)c1 (configuration not stated) | 0.19 µM | 61% | 0.005 | – | – | – | – | – | – | – | – |
| COc1cc(CCN(C)C(C)CCc2cc(OC)ccc2C#Cc2ccccc2)cc(OC)c1 (configuration not stated) | 0.095 µM | 105% | 0.15 | – | – | 42 mmHg | – | – | – | – | – |
| COc1ccc(C#Cc2ccc(N(C)C)cc2)c(CC(C)N(C)CCc2ccc(OC)c(OC)c2)c1 (configuration not stated) | 0.035 µM | 115% | 0.009 | 69 mmHg | – | – | – | – | – | – | – |
| COc1ccc(C#Cc2ccccc2)c(CC(C)NCCc2cccc(Cl)c2)c1 (configuration not stated) | 0.03 µM | 85% | 0.007 | 52 mmHg | – | – | – | – | – | – | – |
| COc1ccc(C#Cc2ccccc2)c(CC(C)N(C)CCc2cccc(Cl)c2Cl)c1 (configuration not stated) | 0.015 µM | 58% | 0.007 | 111 mmHg | – | – | – | – | – | – | – |
| COc1ccc(C#Cc2ccccc2)c(CCC(C)N(C)CCc2ccc(OC)c(OC)c2)c1 (configuration not stated) | 0.025 µM | 135% | 0.055 | – | – | 40 mmHg | -71% | -47% | -42% | -34% | – |
| COc1ccc(C#Cc2ccccc2)c(CC(C)NCCc2ccc(Cl)c(Cl)c2)c1 (configuration not stated) | 0.006 µM | 115% | 0.205 | 43 mmHg | – | – | -20% | -5% | -21% | -23% | – |
| COc1ccc(C#Cc2ccccc2)c(CC(C)NCCc2ccc(OC)c(OC)c2)c1 (configuration not stated) | 0.027 µM | 95% | >0.5 | 37 mmHg | – | – | -68% | -45% | -46% | -27% | – |
| COc1ccc(C#Cc2ccccc2)c(CCC(C)NCCc2ccc(OC)c(OC)c2)c1 (configuration not stated) | 0.07 µM | 123% | 0.001 | – | – | 20 mmHg | – | – | – | – | – |
| COc1cc(CCNC(C)CCc2cc(OC)ccc2C#Cc2ccccc2)cc(OC)c1 (configuration not stated) | 2.1 µM | 87% | 0.045 | – | – | 34 mmHg | – | – | – | – | – |
| COc1ccc(C#Cc2ccccc2)c(CCN(C)C)c1 | 3 µM | – | >0.05 | – | – | 18 mmHg | – | – | – | – | 90% |
| COc1ccc([C@@H]2Sc3ccccc3N(CCN(C)C)C(=O)[C@@H]2OC(C)=O)cc1 [DILTIAZEM] | 0.18 µM | 90% | >0.05 | – | – | 48 mmHg | -84% | -8% | -18% | -37% | – |
| COC(=O)C1=C(C)NC(C)=C(C(=O)OC)C1c1ccccc1[N+](=O)[O-] [NIFEDIPINE] | 0.013 µM | 85% | 0.014 | – | 52 mmHg | – | – | – | – | – | – |
| COc1ccc(CCN(C)CCCC(C#N)(c2ccc(OC)c(OC)c2)C(C)C)cc1OC (configuration not stated) [VERAPAMIL] | 0.1 µM | 35% | <0.001 | – | – | 67 mmHg | -89% | -18% | -30% | -22% | – |
